Our source for the MIC and IC50 values is ChEMBL document CHEMBL4251591, “Primaquine hybrids as promising antimycobacterial and antimalarial agents” (Eur J Med Chem, 2018).

For test [1], the system named is Mycobacterium avium complex sp. The test can be described thus: Antimycobacterial activity against Mycobacterium avium complex CIT19/06 clinical isolate after 5 days by Alamar Blue assay. The class given is functional. The following applies: CIT19/06, 120 h.
The subject of a further test is L6. The test can be described thus: Cytotoxicity against rat L6 cells after 70 hrs by Alamar Blue-based assay. It counts as cell-based. As to conditions: L6, 70 h. In a few lines:
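Rat skeletal myoblast L-6 cells, 4000 per well, in RPMI 1640 with 10% FBS and L-glutamine. Eleven 3-fold serial dilutions spanning 100 to 0.002 were tested for 70 h. Alamar Blue was then added for 2 h and fluorescence read at ex 536 / em 588 nm. IC50 came from linear regression of sigmoid curves, averaged over two replicate experiments, with podophyllotoxin as control.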

A further test relates to Mycobacterium avium. The test can be described thus: Antimycobacterial activity against Mycobacterium avium subsp. paratuberculosis CIT03 clinical isolate after 11 days by Alamar Blue assay. It counts as functional. As to conditions: CIT03, 264 h. In general terms: Resazurin is reduced to fluorescent resorufin, in cell work by metabolically active cells.
Test [2] has as its system Mycobacterium tuberculosis. In words: Antimycobacterial activity against Mycobacterium tuberculosis H37Ra ATCC 25177 after 7 days by Alamar Blue assay. It counts as functional. As to conditions: H37Ra ATCC 25177, 168 h. Put shortly: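 Log-phase culture washed and resuspended in supplemented Middlebrook 7H9GC broth, adjusted to McFarland No. 1, then diluted 1:20. Equal volumes of culture and DMSO-prepared compound dilutions were tested in duplicate for 7 days. 10% AlamarBlue was added, with 570/600 nm readings for background and after 24 h reincubation. Blue meant no growth, pink meant growth. MIC was the lowest concentration without visible growth.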

Another test concerns Plasmodium berghei. The test can be described thus: Antimalarial activity against liver stage of firefly luciferase-expressing Plasmodium berghei infected in human HuH7 cells measured after 48 hrs post parasite addition by luciferase-based luminescence assay. The following applies: Huh-7, 48 h. It counts as functional, organism-based. Put shortly:
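HuH7 hepatoma cells seeded at 1.0 × 10^4 per well the day before infection. Drug-containing medium was added 1 h before 1.0 × 10^4 sporozoites, followed by centrifugation at 1800 × g for 5 min. Infection load was read by bioluminescence 48 h later, and host viability by CellTiter-Blue. IC50 came from nonlinear regression of normalized dose-response curves.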

A further test has as its system HEK293. The test can be described thus: Cytotoxicity against human HEK293 cells. The class given is cell-based.

SMILES strings stand for the structures. pIC50: −log10 of the molar value. In brackets after ≈: the same amount, converted by molar mass. Bounds are passed on as bounds.

Take `COc1cc(NC(C)CCCNC(=O)NCCCC(C)Nc2cc(OC)cc3cccnc23)c2ncccc2c1` (stereo not drawn): the values for the MIC (in test [1]; against Mycobacterium avium; in test [2]) were 256 µg/mL (≈ 470 µM), 128 µg/mL (≈ 235 µM) and 128 µg/mL (≈ 235 µM), respectively. In the test on L6, the IC50 (in general, the concentration at which inhibition is half-maximal) was over 100 µg/mL.

As for `COc1ccc(/C=C/C(=O)NCCCC(C)Nc2cc(OC)cc3cccnc23)cc1` (stereo not drawn), the MIC (as a rule, the smallest concentration in the dilution series that meets the test's criterion for growth inhibition) in test [1] came out at 128 µg/mL (≈ 305 µM); in the test on Mycobacterium avium, 64 µg/mL (≈ 153 µM); in test [2], 64 µg/mL (≈ 153 µM). In the test on L6, the IC50 was over 100 µg/mL.

Turning to `COc1ccc(C(=NNC(=O)NNC(=O)NCCCC(C)Nc2cc(OC)cc3cccnc23)c2ccc(OC)cc2)cc1` (stereo not drawn), the MIC came to 16 µg/mL (≈ 26.7 µM) in test [1], 4 µg/mL (≈ 6.67 µM) in the test on Mycobacterium avium and 2 µg/mL (≈ 3.34 µM) in test [2]. Further, the pIC50 (commonly the negative decadic logarithm of the IC50, by convention in mol/L) in the test with Plasmodium berghei was 7.08.

With `COc1cc(NC(C)CCCNC(=O)NNC(=O)Nc2ccc(Cl)c(C(F)(F)F)c2)c2ncccc2c1` (stereo not drawn), the MIC (in test [1]; in the test with Mycobacterium avium; in test [2]) was 2 µg/mL (≈ 3.71 µM) in each case. Further, the IC50 in the test with L6 turned out to be 30 µg/mL (≈ 55.7 µM).

In the case of `COc1cc(NC(C)CCCNC(=O)N(C)C(c2ccccc2)c2ccccc2)c2ncccc2c1` (stereo not drawn), the MIC (in test [1]; in the test on Mycobacterium avium; in test [2]) was 128 µg/mL (≈ 265 µM) throughout. In addition, the IC50 in the test on L6 was determined as 80.5 µg/mL (≈ 167 µM).

In the case of `COc1ccc(/C(=N/NC(=O)NCCCC(C)Nc2cc(OC)cc3cccnc23)c2ccccc2)cc1` (stereo not drawn), the values for the minimal inhibitory concentration (MIC) (in test [1]; in the test on Mycobacterium avium; in test [2]) were 256 µg/mL (≈ 500 µM), 128 µg/mL (≈ 250 µM) and 128 µg/mL (≈ 250 µM), respectively. The IC50 in the test with L6 is over 100 µg/mL.

As for `COc1ccc(C(=NNC(=O)NCCCC(C)Nc2cc(OC)cc3cccnc23)c2ccc(OC)cc2)cc1` (stereo not drawn), the MIC was found to be 256 µg/mL (≈ 473 µM) in test [1], 128 µg/mL (≈ 236 µM) against Mycobacterium avium and 128 µg/mL (≈ 236 µM) in test [2]. Moreover, the IC50 in the test with L6 was over 100 µg/mL.

On to `COc1cc(NC(C)CCCNC(=O)Nc2cccc(C(F)(F)F)c2)c2ncccc2c1` (stereo not drawn), for which the MIC (in test [1]; in the test with Mycobacterium avium; in test [2]) was 2 µg/mL (≈ 4.48 µM) throughout. The midpoint of inhibition with L6, the IC50, lay at 150 µg/mL (≈ 336 µM).

`COc1cc(NC(C)CCCNC(=O)Nc2cc(C(F)(F)F)cc(C(F)(F)F)c2)c2ncccc2c1` (stereo not drawn) registered an IC50 in the test with HEK293 of 7.67 µg/mL (≈ 14.9 µM).

Consider `COc1cc(NC(C)CCCNC(=O)NNC(=O)Nc2ccc(C(F)(F)F)cc2)c2ncccc2c1` (stereo not drawn), for which the MIC (in test [1]; in the test on Mycobacterium avium; in test [2]) was 128 µg/mL (≈ 254 µM) throughout. Besides, the pIC50 with Plasmodium berghei was 7.13.

In the test with Plasmodium berghei, `COc1cc(NC(C)CCCNC(=O)NNC(=O)Nc2ccc(F)cc2)c2ncccc2c1` (stereo not drawn) showed a pIC50 of 5.73.

Take `COc1cc(NC(C)CCCNC(=O)Nc2ccc(Br)cc2)c2ncccc2c1` (stereo not drawn): the MIC turned out to be 16 µg/mL (≈ 35 µM) in test [1], 16 µg/mL (≈ 35 µM) in the test on Mycobacterium avium and 8 µg/mL (≈ 17.5 µM) in test [2]. Besides, it took 200 µg/mL (≈ 437 µM) to reach half-maximal inhibition in the test with HEK293 (IC50).

On to `COc1cc(NC(C)CCCNC(=O)NNC(=O)Nc2ccc(Cl)cc2)c2ncccc2c1` (stereo not drawn), for which the results for the MIC (in test [1]; against Mycobacterium avium; in test [2]) were 256 µg/mL (≈ 544 µM), 128 µg/mL (≈ 272 µM) and 128 µg/mL (≈ 272 µM), respectively. In the test with Plasmodium berghei, this molecule had a pIC50 of 7.38.

For the molecule `COc1cc(NC(C)CCCNC(=O)Nc2ccc(C(F)(F)F)cc2)c2ncccc2c1` (stereo not drawn), the MIC is 16 µg/mL (≈ 35.8 µM) in test [1], 8 µg/mL (≈ 17.9 µM) in the test with Mycobacterium avium and 4 µg/mL (≈ 8.96 µM) in test [2]. The molecule also came in with an IC50 in the test on HEK293 of 200 µg/mL (≈ 448 µM).

Take `COc1cc(NC(C)CCCNC(=O)Nc2cccc(Cl)c2)c2ncccc2c1` (stereo not drawn): the MIC (in test [1]; with Mycobacterium avium; in test [2]) was 16 µg/mL (≈ 38.7 µM) each time. Moreover, the IC50 in the test with L6 turned out to be 10 µg/mL (≈ 24.2 µM).

With `COc1cc(NC(C)CCCNC(=O)Nc2ccc(F)cc2)c2ncccc2c1` (stereo not drawn), the results for the MIC (in test [1]; in the test on Mycobacterium avium; in test [2]) were 16 µg/mL (≈ 40.4 µM), 16 µg/mL (≈ 40.4 µM) and 8 µg/mL (≈ 20.2 µM), respectively. For the same molecule, 9.3 µg/mL (≈ 23.5 µM) corresponded to half-maximal inhibition in the test with L6 (IC50).

As for `COc1cc(NC(C)CCCNC(=O)/C=C/c2cc(C(F)(F)F)cc(C(F)(F)F)c2)c2ncccc2c1` (stereo not drawn), the MIC in test [1] stood at 64 µg/mL (≈ 122 µM); with Mycobacterium avium, 16 µg/mL (≈ 30.4 µM); in test [2] it was 16 µg/mL (≈ 30.4 µM). In the test with Plasmodium berghei, the negative logarithm of the IC50 (pIC50) is 5.62.

In the case of `COc1cc(NC(C)CCCNC(=O)/C(C)=C/c2ccccc2)c2ncccc2c1` (stereo not drawn), the IC50 in the test on L6 is over 100 µg/mL. The same molecule gave a pIC50 in the test with Plasmodium berghei of 6.14.

Consider `COc1cc(NC(C)CCCNC(=O)NNC(=O)NC(c2ccccc2)(c2ccccc2)c2ccccc2)c2ncccc2c1` (stereo not drawn), for which the MIC (in test [1]; with Mycobacterium avium; in test [2]) was 128 µg/mL (≈ 212 µM) in each case. In the test on L6, this molecule came in with an IC50 of over 65 µg/mL.

`COc1cc(NC(C)CCCNC(=O)NNC(=O)Nc2cccc(Br)c2)c2ncccc2c1` (stereo not drawn): the values for the MIC (in test [1]; in the test with Mycobacterium avium; in test [2]) were 256 µg/mL (≈ 497 µM), 128 µg/mL (≈ 248 µM) and 128 µg/mL (≈ 248 µM), respectively. In the test with L6, this molecule yielded an IC50 of 20 µg/mL (≈ 38.8 µM). In the test on Plasmodium berghei, this molecule gave a pIC50 of 6.74.
